Measurements: publication PMC4245089 (International Journal of Nanomedicine, 2014)
Several values for one entry are separate records, joined by “and”; a condition that tells them apart may be missing. Equal entries are not always repeated. Entries after “also recorded” stand apart in the source; their conditions may differ.

Experiments:
[1] = test system: P. berghei-ANKA-infected C57BL/6 mice; test: Liver and kidney function tests; assay type: in vivo; details: serum
[2] = test system: P. falciparum 3D7 strain (chloroquine sensitive); test: Growth inhibition of blood-stage P. falciparum 3D7 by microscopy; assay type: cell-based, Plasmodium falciparum
Summary of the method: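 Human RBCs were infected with synchronized 3D7 ring stages and held at 10% hematocrit and 2% parasitemia, with medium changed every 24 h. Ten concentrations were run in duplicate, and stage of action was tested at 2.5 μM. Giemsa smears were read at 48 and 72 h. Percent parasitemia was taken as infected/total RBCs over at least ten fields. Dead parasites were scored by lost membrane, shrinkage or unstained cytoplasm.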

[3] = test system: Human fibroblast L-929 cells; test: Cell viability assay; assay type: cell-based; details: 8.11-129.88 μmol/L; 24, 48 and 72 hours
Summary of the method: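 L-929 fibroblasts seeded at 1×10^4 cells/well in DMEM. Exposed to native or nanoparticle test compound at 8.11–129.88 μmol/L for 24, 48 and 72 h. MTT (12 mM) added for 2 h at 37°C. Formazan dissolved in DMSO for 1 h at 37°C in the dark. Absorbance read at 595 nm.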

parasitized erythrocytes = test: Nanotized curcumin uptake assay by fluorimetry, parasitized erythrocytes; assay type: cell-based; details: treated (parasitized) cultures, 1 μM
uninfected erythrocytes = test: Nanotized curcumin uptake assay by fluorimetry, uninfected erythrocytes; assay type: cell-based; details: 1 μM
P. berghei-ANKA = test: Dose kinetics / antimalarial efficacy in P. berghei-ANKA-infected C57BL/6 mice; assay type: in vivo, Plasmodium berghei; details: oral, 10 mg/kg body weight
Summary of the method: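 C57BL/6 mice were infected intravenously with 2.5×10^6 P. berghei-ANKA parasites. Oral dosing began 24 h post-infection and ran twice weekly for 1 month at 10, 20 and 40 mg/kg body weight. Parasitemia was counted every fourth day, and mean survival days were recorded. Optimum dose was set by Peterson's test and mortality rate. Data are mean ± SEM, n=6.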

[4] = Aqueous dispersibility and storage stability of lyophilized powder; assay type: physicochemical
[5] = mice, oral
[6] = day 6, curcumin forms 20 mg/kg oral biweekly
[7] = day 15, curcumin forms 20 mg/kg oral biweekly
[8] = day 21, curcumin forms 20 mg/kg oral biweekly

Structure (SMILES) | ALP [1, 6] [KA units] | Bilirubin [1, 6] | Creatinine [1, 6] [mg/dL] | SGOT activity [1, 6] [U/L] | SGPT activity [1, 6] [U/L] | Urea [1, 6] [mg/dL] | ALP [1, 7] [KA units] | Bilirubin [1, 7] [mg/dL] | Creatinine [1, 7] [mg/dL] | SGOT activity [1, 7] [U/L] | SGPT activity [1, 7] [U/L] | Urea [1, 7] [mg/dL] | Bilirubin [1, 8] | Creatinine [1, 8] [mg/dL] | SGOT activity [1, 8] [U/L] | SGPT activity [1, 8] [U/L] | Urea [1, 8] [mg/dL] | further results
CCN(CC)CCCC(C)Nc1ccnc2cc(Cl)ccc12 (stereo not drawn) [chloroquine] | 16.4±2.61 | 1.15 ± 0.16 mg/dL | 2.10 ± 0.24 | 36.20±0.72 | 39.41±4.32 | 50.32 ± 2.43 | 10.6±2.31 | 1.82 ± 0.18 | 1.60 ± 0.27 | 33.31±0.61 | 32.34±3.42 | 40.82 ± 2.51 | 0.60 ± 0.24 mg/dL | 1.23 ± 0.17 | 14.14±0.51 | 30.17±3.61 | 33.44 ± 2.56 | –
COc1cc(C=CC(=O)CC(=O)C=Cc2ccc(O)c(OC)c2)ccc1O [native curcumin, 1,7-bis(4-hydroxy 3-methoxyphenyl)-1,6-heptadiene-3,5-dione] | 30.72±2.92 | 1.6 mg/dL and 1.60 ± 0.36 mg/dL | 3.29 ± 0.37 | 66.43±0.65 | 98.34±4.68 | 54.24 ± 2.37 | 28.81±2.65 | 2.19 ± 0.20 | 2.90 ± 0.46 | 72.80±0.71 | 102.69±5.71 | 61.72 ± 2.61 | 2.10 mg/dL and 2.10 ± 0.25 mg/dL | 2.70 ± 0.51 | 75.71±0.47 | 136.31±6.45 | 87.46 ± 2.54 | IC50 ([2]; Plasmodium falciparum, 3D7, read-out: IC50 for growth inhibition of parasites): 5 µM; parasites eradicated ([2]; synchronized ring stage culture, 2.5 μM, 72 hours): 60%; cytotoxicity (growth inhibition of L-929 cells) [3]: marginal cytotoxic effects; concentration found inside the cells (parasitized erythrocytes; first growth cycle, n=3): 300 nM; concentration found inside the cells (parasitized erythrocytes; second growth cycle): 250 nM; concentration found inside the cells (uninfected erythrocytes; first growth cycle, n=3): 240 nM; concentration found inside the cells (uninfected erythrocytes; second growth cycle): 100 nM; survival (to day) (P. berghei-ANKA): 20 days; ALP [1, 8]: 36.91±2.67 KA units; dispersibility / solubility in water [4]: only soluble in organic solvents such as dimethyl sulfoxide; also recorded: completely insoluble in water; time post-feeding until which curcumin was present/detectable in plasma [5]: 15 h
